Source: ChEMBL document CHEMBL1157130, “Cytotoxic naphthoquinones from Alkanna cappadocica ( perpendicular)” (J Nat Prod, 2010)

Test system: HepG2
Assay: Cytotoxicity against human HepG2 cells after 48 hrs by MTT assay
Format: functional, cell-based
Conditions: HepG2, 48 h
Summary of the method: (§1)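 Cells grown in RPMI 1640 or DMEM-Ham's F12 with 10% FBS, 2 mmol/L L-glutamine, penicillin/streptomycin, at 37 °C, 5% CO2. Exponential-phase cells seeded at 6000/well, incubated 24 h, then exposed 48 h to 0.1–10 µM compound (DMSO ≤0.1% final). MTT 0.5 mg/mL added for 3 h, formazan dissolved in DMSO, read at 570-690 nm. IC50 from % viability; three independent assays, triplicate wells.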

| SMILES | IC50 |
| --- | --- |
| CC(=O)O[C@@H](CC=C(C)C)C1=CC(=O)c2c(O)ccc(O)c2C1=O [ACETYLALKANNIN] | 7.41 µM |
| CC(C)=CC[C@H](O)C1=CC(=O)c2c(O)ccc(O)c2C1=O [ALKANNIN] | 3.8 µM |
| CC(C)=CCCC1=CC(=O)c2c(O)ccc(O)c2C1=O [DEOXYSHIKONIN] | 0.9 µM |

Test system: DU-145
Assay: Cytotoxicity against human DU145 cells after 48 hrs by MTT assay
Format: functional, cell-based
Conditions: DU-145, 48 h
Summary of the method: as §1

| SMILES | IC50 |
| --- | --- |
| CC(=O)O[C@@H](CC=C(C)C)C1=CC(=O)c2c(O)ccc(O)c2C1=O [ACETYLALKANNIN] | 6.65 µM |
| CC(C)=CC[C@H](O)C1=CC(=O)c2c(O)ccc(O)c2C1=O [ALKANNIN] | 5.02 µM |
| CC(C)=CCCC1=CC(=O)c2c(O)ccc(O)c2C1=O [DEOXYSHIKONIN] | 1.24 µM |

Test system: HeLa
Assay: Cytotoxicity against human HeLa cells after 48 hrs by MTT assay
Format: functional, cell-based
Conditions: not given
Summary of the method: as §1

| SMILES | IC50 |
| --- | --- |
| CC(=O)O[C@@H](CC=C(C)C)C1=CC(=O)c2c(O)ccc(O)c2C1=O [ACETYLALKANNIN] | 6.75 µM |
| CC(C)=CC[C@H](O)C1=CC(=O)c2c(O)ccc(O)c2C1=O [ALKANNIN] | 0.91 µM |
| CC(C)=CCCC1=CC(=O)c2c(O)ccc(O)c2C1=O [DEOXYSHIKONIN] | 0.85 µM |

Test system: AU565
Assay: Cytotoxicity against human AU565 cells after 48 hrs by MTT assay
Format: functional, cell-based
Conditions: AU565, 48 h
Summary of the method: as §1

| SMILES | IC50 |
| --- | --- |
| CC(=O)O[C@@H](CC=C(C)C)C1=CC(=O)c2c(O)ccc(O)c2C1=O [ACETYLALKANNIN] | 0.88 µM |
| CC(C)=CC[C@H](O)C1=CC(=O)c2c(O)ccc(O)c2C1=O [ALKANNIN] | 0.9 µM |
| CC(C)=CCCC1=CC(=O)c2c(O)ccc(O)c2C1=O [DEOXYSHIKONIN] | 0.92 µM |

Test system: LNCaP
Assay: Cytotoxicity against human LNCAP cells after 48 hrs by MTT assay
Format: functional, cell-based
Conditions: not given
Summary of the method: as §1

| SMILES | IC50 |
| --- | --- |
| CC(=O)O[C@@H](CC=C(C)C)C1=CC(=O)c2c(O)ccc(O)c2C1=O [ACETYLALKANNIN] | 11.5 µM |
| CC(C)=CC[C@H](O)C1=CC(=O)c2c(O)ccc(O)c2C1=O [ALKANNIN] | 10.7 µM |
| CC(C)=CCCC1=CC(=O)c2c(O)ccc(O)c2C1=O [DEOXYSHIKONIN] | 12.2 µM |

Test system: NIH3T3
Assay: Cytotoxicity against mouse 3T3 cells after 48 hrs by MTT assay
Format: cell-based
Conditions: NIH3T3, 48 h
Summary of the method: as §1

| SMILES | IC50 |
| --- | --- |
| CC(=O)O[C@@H](CC=C(C)C)C1=CC(=O)c2c(O)ccc(O)c2C1=O [ACETYLALKANNIN] | 7.73 µM |
| CC(C)=CC[C@H](O)C1=CC(=O)c2c(O)ccc(O)c2C1=O [ALKANNIN] | 5.21 µM |
| CC(C)=CCCC1=CC(=O)c2c(O)ccc(O)c2C1=O [DEOXYSHIKONIN] | 5.84 µM |
| COc1cccc2c1C(=O)c1c(O)c3c(c(O)c1C2=O)C[C@@](O)(C(=O)CO)C[C@@H]3O[C@H]1C[C@H](N)[C@H](O)[C@H](C)O1 [DOXORUBICIN] | 3.7 µM |
| COc1cc([C@@H]2c3cc4c(cc3[C@@H](O[C@@H]3O[C@@H]5CO[C@@H](C)O[C@H]5[C@H](O)[C@H]3O)[C@H]3COC(=O)[C@H]23)OCO4)cc(OC)c1O [ETOPOSIDE] | 63 µM |

Test system: not listed separately
Assay: Cytotoxicity against human Hep3B cells after 48 hrs by MTT assay
Format: functional, cell-based, Hep 3B2
Conditions: not given
Summary of the method: as §1

| SMILES | IC50 |
| --- | --- |
| CC(=O)O[C@@H](CC=C(C)C)C1=CC(=O)c2c(O)ccc(O)c2C1=O [ACETYLALKANNIN] | 6.06 µM |
| CC(C)=CC[C@H](O)C1=CC(=O)c2c(O)ccc(O)c2C1=O [ALKANNIN] | 3.84 µM |
| CC(C)=CCCC1=CC(=O)c2c(O)ccc(O)c2C1=O [DEOXYSHIKONIN] | 6.02 µM |

Test system: MDA-MB-231
Assay: Cytotoxicity against human MDA-MB-231 cells after 48 hrs by MTT assay
Format: functional, cell-based
Conditions: MDA-MB-231, 48 h
Summary of the method: as §1

| SMILES | IC50 |
| --- | --- |
| CC(=O)O[C@@H](CC=C(C)C)C1=CC(=O)c2c(O)ccc(O)c2C1=O [ACETYLALKANNIN] | 8.47 µM |
| CC(C)=CC[C@H](O)C1=CC(=O)c2c(O)ccc(O)c2C1=O [ALKANNIN] | 4.27 µM |
| CC(C)=CCCC1=CC(=O)c2c(O)ccc(O)c2C1=O [DEOXYSHIKONIN] | 5.08 µM |
| COc1cccc2c1C(=O)c1c(O)c3c(c(O)c1C2=O)C[C@@](O)(C(=O)CO)C[C@@H]3O[C@H]1C[C@H](N)[C@H](O)[C@H](C)O1 [DOXORUBICIN] | 2 µM |
| COc1cc([C@@H]2c3cc4c(cc3[C@@H](O[C@@H]3O[C@@H]5CO[C@@H](C)O[C@H]5[C@H](O)[C@H]3O)[C@H]3COC(=O)[C@H]23)OCO4)cc(OC)c1O [ETOPOSIDE] | 23.2 µM |

Test system: MCF7
Assay: Cytotoxicity against human MCF7 cells after 48 hrs by MTT assay
Format: functional, cell-based
Conditions: MCF7, 48 h
Summary of the method: as §1

| SMILES | IC50 |
| --- | --- |
| CC(=O)O[C@@H](CC=C(C)C)C1=CC(=O)c2c(O)ccc(O)c2C1=O [ACETYLALKANNIN] | 7.05 µM |
| CC(C)=CC[C@H](O)C1=CC(=O)c2c(O)ccc(O)c2C1=O [ALKANNIN] | 3.06 µM |
| CC(C)=CCCC1=CC(=O)c2c(O)ccc(O)c2C1=O [DEOXYSHIKONIN] | 0.79 µM |

Test system: PC-3
Assay: Cytotoxicity against human PC3 cells after 48 hrs by MTT assay
Format: functional, cell-based
Conditions: PC-3, 48 h
Summary of the method: as §1

| SMILES | IC50 |
| --- | --- |
| CC(=O)O[C@@H](CC=C(C)C)C1=CC(=O)c2c(O)ccc(O)c2C1=O [ACETYLALKANNIN] | 11 µM |
| CC(C)=CC[C@H](O)C1=CC(=O)c2c(O)ccc(O)c2C1=O [ALKANNIN] | 3.25 µM |
| CC(C)=CCCC1=CC(=O)c2c(O)ccc(O)c2C1=O [DEOXYSHIKONIN] | 4.29 µM |
| COc1cccc2c1C(=O)c1c(O)c3c(c(O)c1C2=O)C[C@@](O)(C(=O)CO)C[C@@H]3O[C@H]1C[C@H](N)[C@H](O)[C@H](C)O1 [DOXORUBICIN] | 3.16 µM |
| COc1cc([C@@H]2c3cc4c(cc3[C@@H](O[C@@H]3O[C@@H]5CO[C@@H](C)O[C@H]5[C@H](O)[C@H]3O)[C@H]3COC(=O)[C@H]23)OCO4)cc(OC)c1O [ETOPOSIDE] | 69.5 µM |

Test system: HT-29
Assay: Cytotoxicity against human HT-29 cells after 48 hrs by MTT assay
Format: functional, cell-based
Conditions: HT-29, 48 h
Summary of the method: as §1

| SMILES | IC50 |
| --- | --- |
| CC(=O)O[C@@H](CC=C(C)C)C1=CC(=O)c2c(O)ccc(O)c2C1=O [ACETYLALKANNIN] | 10.5 µM |
| CC(C)=CC[C@H](O)C1=CC(=O)c2c(O)ccc(O)c2C1=O [ALKANNIN] | 4.03 µM |
| CC(C)=CCCC1=CC(=O)c2c(O)ccc(O)c2C1=O [DEOXYSHIKONIN] | 5.12 µM |
| COc1cccc2c1C(=O)c1c(O)c3c(c(O)c1C2=O)C[C@@](O)(C(=O)CO)C[C@@H]3O[C@H]1C[C@H](N)[C@H](O)[C@H](C)O1 [DOXORUBICIN] | 2.05 µM |
| COc1cc([C@@H]2c3cc4c(cc3[C@@H](O[C@@H]3O[C@@H]5CO[C@@H](C)O[C@H]5[C@H](O)[C@H]3O)[C@H]3COC(=O)[C@H]23)OCO4)cc(OC)c1O [ETOPOSIDE] | 30.4 µM |

Test system: SAOS-2
Assay: Cytotoxicity against human Saos2 cells after 48 hrs by MTT assay
Format: functional, cell-based
Conditions: SAOS-2, 48 h
Summary of the method: as §1

| SMILES | IC50 |
| --- | --- |
| CC(=O)O[C@@H](CC=C(C)C)C1=CC(=O)c2c(O)ccc(O)c2C1=O [ACETYLALKANNIN] | 4.93 µM |
| CC(C)=CC[C@H](O)C1=CC(=O)c2c(O)ccc(O)c2C1=O [ALKANNIN] | 2.31 µM |
| CC(C)=CCCC1=CC(=O)c2c(O)ccc(O)c2C1=O [DEOXYSHIKONIN] | 0.85 µM |

Test system: Vero
Assay: Cytotoxicity against african green monkey Vero cells after 48 hrs by MTT assay
Format: cell-based
Conditions: Chlorocebus sabaeus
Summary of the method: as §1

| SMILES | IC50 |
| --- | --- |
| CC(=O)O[C@@H](CC=C(C)C)C1=CC(=O)c2c(O)ccc(O)c2C1=O [ACETYLALKANNIN] | 0.76 µM |
| CC(C)=CC[C@H](O)C1=CC(=O)c2c(O)ccc(O)c2C1=O [ALKANNIN] | 0.7 µM |
| CC(C)=CCCC1=CC(=O)c2c(O)ccc(O)c2C1=O [DEOXYSHIKONIN] | 0.66 µM |

Test system: SK-BR-3
Assay: Cytotoxicity against human SKBR3 cells after 48 hrs by MTT assay
Format: functional, cell-based
Conditions: SK-BR-3, 48 h
Summary of the method: as §1

| SMILES | IC50 |
| --- | --- |
| CC(=O)O[C@@H](CC=C(C)C)C1=CC(=O)c2c(O)ccc(O)c2C1=O [ACETYLALKANNIN] | 1.66 µM |
| CC(C)=CC[C@H](O)C1=CC(=O)c2c(O)ccc(O)c2C1=O [ALKANNIN] | 0.78 µM |
| CC(C)=CCCC1=CC(=O)c2c(O)ccc(O)c2C1=O [DEOXYSHIKONIN] | 0.69 µM |
